Consider one compound from ChEMBL document CHEMBL5247599, “New β-arylchalcogeno amines with procognitive properties targeting Carbonic Anhydrases and Monoamine Oxidases” (Eur J Med Chem, 2022).

Structures are written as SMILES.

In assay [1] the test system is Mus musculus. Nature of the assay: Pro-cognitive activity in C57Bl6 mouse assessed as attenuation of long-term memory deficit by measuring increase in exploration time for novel juvenile by measuring discrimination index at 25 nmol/uL, icv measured after 48 hrs by novel object recognition test. The assay is classed as functional. The method, boiled down:
(§1)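 Social recognition in adult male C57Bl6 mice with intracerebroventricular cannulae. Habituation was 10 min with two empty cups. Twenty-four hours later, a novel 3–4-week-old juvenile was placed under one cup for 10 min of exploration, followed immediately by a 5 µL infusion at 1 µL/min. Retention 48 h later offered familiar versus novel juvenile, scoring snout-to-cup contact. DI = (tN−tF)/(tN+tF).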

The target of assay [2] is Carbonic anhydrase 12 (Homo sapiens) (UniProt O43570). Nature of the assay: Binding affinity to human CA12 by phenol red dye based stopped flow CO2 hydration assay. The conditions noted are these: filed as activator. In short, it runs like this: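 Purified recombinant human CA isoforms. CA-catalysed CO2 hydration was followed by stopped-flow with phenol red at 557 nm, taking initial rates over 10–100 s from at least six traces of the first 5–10% of reaction. Uncatalysed rates were subtracted. Activator stocks were 0.1 mM in deionised water, diluted down to 0.1 nM in assay buffer. K_A came from non-linear least-squares Michaelis–Menten fitting.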

The target of assay [3] is T1, Amine oxidase [flavin-containing] A (Homo sapiens, UniProt P21397).
T1 sequence (P21397 whole entry): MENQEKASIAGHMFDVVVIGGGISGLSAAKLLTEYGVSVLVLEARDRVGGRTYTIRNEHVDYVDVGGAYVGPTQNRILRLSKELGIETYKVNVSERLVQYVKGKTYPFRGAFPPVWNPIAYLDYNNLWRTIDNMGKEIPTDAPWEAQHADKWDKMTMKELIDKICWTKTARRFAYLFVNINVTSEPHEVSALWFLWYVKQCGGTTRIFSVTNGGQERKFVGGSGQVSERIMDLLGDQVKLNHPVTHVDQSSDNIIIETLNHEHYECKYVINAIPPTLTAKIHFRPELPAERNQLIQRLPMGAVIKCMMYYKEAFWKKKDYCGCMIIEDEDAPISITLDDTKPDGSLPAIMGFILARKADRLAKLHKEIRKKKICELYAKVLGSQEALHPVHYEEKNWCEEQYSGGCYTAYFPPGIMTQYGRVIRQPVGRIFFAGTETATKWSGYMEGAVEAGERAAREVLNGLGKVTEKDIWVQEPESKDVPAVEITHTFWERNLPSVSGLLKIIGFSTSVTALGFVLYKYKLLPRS
The assay is described as follows: Inhibition of human recombinant MAO-A assessed as inhibition of 4-hydroxyquinoline formation using kynuramine as substrate by fluorescence spectrophotometry analysis. In short, it runs like this: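 Recombinant human MAO-A with kynuramine as substrate. The 4-hydroxyquinoline product was quantified by fluorescence spectrophotometry, and IC50 values were determined.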

For assay [4], the system named is Mus musculus. The assay is described as follows: Pro-cognitive activity in C57Bl6 mouse assessed as attenuation of long-term memory deficit by measuring increase in exploration time for novel juvenile by measuring discrimination index at 50 nmol/uL, icv measured after 48 hrs by novel object recognition test. The assay is classed as functional. The method, boiled down:
as §1

Sequence of Carbonic anhydrase 12 (Homo sapiens) (O43570 whole entry, canonical isoform): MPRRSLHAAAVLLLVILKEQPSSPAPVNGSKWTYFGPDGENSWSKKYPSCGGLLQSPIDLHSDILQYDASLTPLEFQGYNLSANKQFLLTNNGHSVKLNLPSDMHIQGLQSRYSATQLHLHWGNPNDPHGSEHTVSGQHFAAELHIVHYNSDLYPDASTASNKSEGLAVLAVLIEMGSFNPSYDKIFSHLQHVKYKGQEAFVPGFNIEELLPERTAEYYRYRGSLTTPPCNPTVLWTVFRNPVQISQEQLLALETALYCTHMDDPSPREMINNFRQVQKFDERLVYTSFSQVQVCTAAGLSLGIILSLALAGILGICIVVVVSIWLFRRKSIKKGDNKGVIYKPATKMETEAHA

In general, IC50 refers to the point on the concentration scale where inhibition reaches its midpoint. As to `CC(N)CSc1ccccc1` (centres undefined), the Activity_index with Mus musculus [1] is recorded as 0.038; in the assay on Mus musculus [4] it was 0.138. Also, the Ka in assay [2] was found to be 43.3 µM. Further, in assay [3], the IC50 was 4.72 µM.
